Results: ChEMBL document CHEMBL4689842, “EUbOPEN Chemogenomics Library wave 1” (2021)

System: HEK-293T
Experiment: Multiplex assay against HEK293T;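 as to Population Tubulin-Different-Phenotype (%): share of the cells with healthy nuclei that show this phenotype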
Assay type: toxicity, cell-based
Conditions: human
Procedure, shortened: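 On a CQ1 microscope at 37°C and 5% CO2, live cells were imaged after compound addition. They had been stained at seeding with Hoechst33342, BioTracker Green Microtubule Cytoskeleton Dye, MitoTracker Red and Annexin V Alexa Fluor 680. CellPathfinder machine-learning gating assigned cells to Hoechst high-intensity objects or normal cells, normal cells to healthy, pyknosed or fragmented nuclei, and pyknosed cells to mitotic or apoptotic. Tubulin, mitochondrial-mass and membrane-permeability phenotypes are per cents of healthy-nucleus cells.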

[1] = 12 h, 1 µM, compound concentration 1 uM, replicate 1
[2] = 12 h, 1 µM, compound concentration 1 uM, replicate 2
[3] = 12 h, 10 µM, compound concentration 10 uM, replicate 1
[4] = 12 h, 10 µM, compound concentration 10 uM, replicate 2
[5] = 24 h, 1 µM, compound concentration 1 uM, replicate 1
[6] = 24 h, 1 µM, compound concentration 1 uM, replicate 2
[7] = 24 h, 10 µM, compound concentration 10 uM, replicate 1
[8] = 24 h, 10 µM, compound concentration 10 uM, replicate 2
[9] = 48 h, 1 µM, compound concentration 1 uM, replicate 1
[10] = 48 h, 1 µM, compound concentration 1 uM, replicate 2
[11] = 48 h, 10 µM, compound concentration 10 uM, replicate 1
[12] = 48 h, 10 µM, compound concentration 10 uM, replicate 2

**Q.** What does the source list for CCN1CCN(Cc2ccc(Nc3ncc(F)c(-c4cc(F)c5nc(C)n(C(C)C)c5c4)n3)nc2)CC1.CS(=O)(=O)O?
**A.** Population Apoptotic (%) [1]: 60%; Population Fragmented Nuclei (%) [1]: 17%; Population Healthy Nuclei (%) [1]: 19%; Population Hoechst High Intensity Objects (%) [1]: 17%; Population Membrane Permeable-Phenotype (%) [1]: 0%; Population Mitochondria Different-Phenotype (%) [1]: 94%; Population Mitotic Cells (%) [1]: 40%; Population Normal (%) [1]: 82%; Population Pyknosed Nuclei (%) [1]: 63%; Population Tubulin-Different-Phenotype (%) [1]: 92%; Total Cell Count [1]: 249; Population Apoptotic (%) [2]: 40%; Population Fragmented Nuclei (%) [2]: 7%; Population Healthy Nuclei (%) [2]: 27%; Population Hoechst High Intensity Objects (%) [2]: 4%; Population Membrane Permeable-Phenotype (%) [2]: 14%; Population Mitochondria Different-Phenotype (%) [2]: 83%; Population Mitotic Cells (%) [2]: 59%; Population Normal (%) [2]: 95%; Population Pyknosed Nuclei (%) [2]: 64%; Population Tubulin-Different-Phenotype (%) [2]: 81%; Total Cell Count [2]: 181; Population Apoptotic (%) [3]: 74%; Population Fragmented Nuclei (%) [3]: 14%; Population Healthy Nuclei (%) [3]: 1%; Population Hoechst High Intensity Objects (%) [3]: 25%; Population Membrane Permeable-Phenotype (%) [3]: 0%; Population Mitochondria Different-Phenotype (%) [3]: 33%; Population Mitotic Cells (%) [3]: 25%; Population Normal (%) [3]: 74%; Population Pyknosed Nuclei (%) [3]: 84%; Population Tubulin-Different-Phenotype (%) [3]: 66%; Total Cell Count [3]: 289; Population Apoptotic (%) [4]: 62%; Population Fragmented Nuclei (%) [4]: 12%; Population Healthy Nuclei (%) [4]: 25%; Population Hoechst High Intensity Objects (%) [4]: 21%; Population Membrane Permeable-Phenotype (%) [4]: 2%; Population Mitochondria Different-Phenotype (%) [4]: 79%; Population Mitotic Cells (%) [4]: 37%; Population Normal (%) [4]: 79%; Population Pyknosed Nuclei (%) [4]: 62%; Population Tubulin-Different-Phenotype (%) [4]: 97%; Total Cell Count [4]: 219; Population Apoptotic (%) [5]: 63%; Population Fragmented Nuclei (%) [5]: 19%; Population Healthy Nuclei (%) [5]: 32%; Population Hoechst High Intensity Objects (%) [5]: 18%; Population Membrane Permeable-Phenotype (%) [5]: 0%; Population Mitochondria Different-Phenotype (%) [5]: 100%; Population Mitotic Cells (%) [5]: 36%; Population Normal (%) [5]: 81%; Population Pyknosed Nuclei (%) [5]: 47%; Population Tubulin-Different-Phenotype (%) [5]: 95%; Total Cell Count [5]: 253; Population Apoptotic (%) [6]: 51%; Population Fragmented Nuclei (%) [6]: 5%; Population Healthy Nuclei (%) [6]: 45%; Population Hoechst High Intensity Objects (%) [6]: 5%; Population Membrane Permeable-Phenotype (%) [6]: 2%; Population Mitochondria Different-Phenotype (%) [6]: 88%; Population Mitotic Cells (%) [6]: 48%; Population Normal (%) [6]: 94%; Population Pyknosed Nuclei (%) [6]: 48%; Population Tubulin-Different-Phenotype (%) [6]: 94%; Total Cell Count [6]: 201; Population Apoptotic (%) [7]: 72%; Population Fragmented Nuclei (%) [7]: 23%; Population Healthy Nuclei (%) [7]: 0%; Population Hoechst High Intensity Objects (%) [7]: 23%; Population Membrane Permeable-Phenotype (%) [7]: 0%; Population Mitochondria Different-Phenotype (%) [7]: 0%; Population Mitotic Cells (%) [7]: 27%; Population Normal (%) [7]: 76%; Population Pyknosed Nuclei (%) [7]: 76%; Population Tubulin-Different-Phenotype (%) [7]: 0%; Total Cell Count [7]: 287; Population Apoptotic (%) [8]: 79%; Population Fragmented Nuclei (%) [8]: 4%; Population Healthy Nuclei (%) [8]: 18%; Population Hoechst High Intensity Objects (%) [8]: 21%; Population Membrane Permeable-Phenotype (%) [8]: 3%; Population Mitochondria Different-Phenotype (%) [8]: 93%; Population Mitotic Cells (%) [8]: 20%; Population Normal (%) [8]: 78%; Population Tubulin-Different-Phenotype (%) [8]: 93%; Total Cell Count [8]: 213; Population Apoptotic (%) [9]: 58%; Population Fragmented Nuclei (%) [9]: 29%; Population Healthy Nuclei (%) [9]: 28%; Population Hoechst High Intensity Objects (%) [9]: 17%; Population Membrane Permeable-Phenotype (%) [9]: 0%; Population Mitochondria Different-Phenotype (%) [9]: 81%; Population Mitotic Cells (%) [9]: 41%; Population Normal (%) [9]: 82%; Population Pyknosed Nuclei (%) [9]: 42%; Population Tubulin-Different-Phenotype (%) [9]: 89%; Total Cell Count [9]: 254; Population Apoptotic (%) [10]: 62%; Population Fragmented Nuclei (%) [10]: 9%; Population Healthy Nuclei (%) [10]: 65%; Population Hoechst High Intensity Objects (%) [10]: 6%; Population Membrane Permeable-Phenotype (%) [10]: 1%; Population Mitochondria Different-Phenotype (%) [10]: 71%; Population Mitotic Cells (%) [10]: 37%; Population Normal (%) [10]: 93%; Population Pyknosed Nuclei (%) [10]: 24%; Population Tubulin-Different-Phenotype (%) [10]: 93%; Total Cell Count [10]: 243; Population Apoptotic (%) [11]: 80%; Population Fragmented Nuclei (%) [11]: 27%; Population Healthy Nuclei (%) [11]: 0%; Population Hoechst High Intensity Objects (%) [11]: 27%; Population Membrane Permeable-Phenotype (%) [11]: 100%; Population Mitochondria Different-Phenotype (%) [11]: 100%; Population Mitotic Cells (%) [11]: 19%; Population Normal (%) [11]: 72%; Population Pyknosed Nuclei (%) [11]: 72%; Population Tubulin-Different-Phenotype (%) [11]: 0%; Total Cell Count [11]: 291; Population Apoptotic (%) [12]: 83%; Population Fragmented Nuclei (%) [12]: 10%; Population Healthy Nuclei (%) [12]: 11%; Population Hoechst High Intensity Objects (%) [12]: 28%; Population Membrane Permeable-Phenotype (%) [12]: 11%; Population Mitochondria Different-Phenotype (%) [12]: 94%; Population Mitotic Cells (%) [12]: 16%; Population Normal (%) [12]: 71%; Population Pyknosed Nuclei (%) [12]: 77%; Population Tubulin-Different-Phenotype (%) [12]: 88%; Total Cell Count [12]: 202
